What was measured:
[1] = tested on: L1210; assay: Compound was tested in vitro against murine L1210 leukemia; IA means inactive.; type: functional, cell-based, Mus musculus
[2] = tested on: P388; assay: Optimal dose per injection in mg/kg required to inhibit growth of P388 leukemia cells in mice; type: functional, Mus musculus
Method in brief: (§1)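 P388 leukemia implanted ip in mice; drug given ip on days 1 and 5 (ip/ip; D1,5), dosed in mg/kg per injection. Read-out is treated/control (T/C, %) with cures counted, reported at the optimal dose.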

[3] = tested on: P388; assay: Inhibition of P388 leukemia cells in mice, measured as percent treated to the control values with the number of 30 day survivors; type: functional, Mus musculus; method in brief: as §1
[4] = tested on: P388; assay: Activity against P388 leukemia cells in mice, by intraperitoneal dosing and net log tumor cell kill was reported; type: functional, Mus musculus
[5] = tested on: B16; assay: Tested for activity against murine B-16 melanoma in mice and percent treated to the control values with the number of 60 day survivors; type: functional, Mus musculus
Method in brief: (§2)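 Murine B-16 melanoma in vivo: tumor implanted ip, compound given ip on days 1–9 (ip/ip; D1–9), dosed as mg/kg per injection. Activity expressed as T/C (%) plus number of cures, taken at the optimal dose.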

[6] = tested on: B16; assay: Optimal dose per injection in mg/kg required to inhibit growth of murine B-16 melanoma in vivo; type: functional, Mus musculus; method in brief: as §2
[7] = tested on: L1210; assay: Tested in vitro against murine L1210 leukemia.; type: functional, cell-based; details: Mus musculus

SMILES | IC50 [1] | Dose [2] [mg/kg] | T/C [3] [%] | Activity [4] | T/C [5] [%] | Optimal dose [6] [mg/kg] | IC50 [7] [nM]
Cl.O=C1c2c(O)ccc(O)c2-c2nn(CCCNCCO)c3ccc(NCCNCCO)c1c23 | Not Active | 100 | 275 | >7 | – | – | –
CN(CCNc1ccc2c3c(nn2CCNCCO)-c2c(O)ccc(O)c2C(=O)c13)C(=O)OCc1ccccc1 | Not Active | – | – | – | – | – | –
CCN(CC)CCCCNc1ccc2c3c(nn2CCO)-c2ccccc2C(=O)c13.Cl | Not Active | 300 | 115 | -1.3 | – | – | –
Cl.NCCNCCNc1ccc2c3c(nn2CCO)-c2c(O)ccc(O)c2C(=O)c13 | Not Active | 200 | 174 | 1.2 | – | – | –
COCCn1nc2c3c(c(NCCN)ccc31)C(=O)c1c(O)ccc(O)c1-2.Cl | Not Active | 50 | 127 | -0.6 | – | – | –
Cl.O=C1c2ccccc2-c2nn(CCO)c3ccc(NCCN4CCOCC4)c1c23 | Not Active | 25 | 100 | -1.5 | – | – | –
O=C1c2c(O)ccc(O)c2C(=O)c2c(NCCNCCO)ccc(NCCNCCO)c21 [MITOXANTRONE] | – | 3 | 267 | >6.8 | 265 | 0.6 | 1.6
CCN(CC)CCn1nc2c3c(c(NCCN(C)C(=O)OCc4ccccc4)ccc31)C(=O)c1c(O)ccc(O)c1-2 | Not Active | – | – | – | – | – | –
CCN(CC)CCn1nc2c3c(c(NCCN)ccc31)C(=O)c1c(O)ccc(O)c1-2.Cl | – | 12.5 | 280 | >7.1 | 176 | 3.6 | 46
CCN(CC)CCCNc1ccc2c3c(nn2CCO)-c2ccccc2C(=O)c13.Cl | Not Active | 200 | 104 | -1.5 | – | – | –
Cl.NCCCNc1ccc2c3c(nn2CCNCCO)-c2c(O)ccc(O)c2C(=O)c13 | – | 45 | 294 | >6.5 | 338 | 8 | 960
CCN(CC)CCCCCCCNc1ccc2c3c(nn2CCO)-c2ccccc2C(=O)c13.Cl | Not Active | 100 | 98 | -1.6 | – | – | –
CNCCNc1ccc2c3c(nn2CCNCCO)-c2c(O)ccc(O)c2C(=O)c13 [TELOXANTRONE] | – | 12.5 | – | >6.6 | 357 | 1.5 | 140
CSCCn1nc2c3c(c(NCCNCCO)ccc31)C(=O)c1c(O)ccc(O)c1-2.Cl | Not Active | 6.25 | 140 | 0.3 | – | – | –
O=C(O)CCNc1ccc2c3c(nn2CCO)-c2ccccc2C(=O)c13 | Not Active | 25 | 98 | -1.6 | – | – | –
Cl.NCCCCCNc1ccc2c3c(nn2CCNCCO)-c2c(O)ccc(O)c2C(=O)c13 | Not Active | 100 | 150 | 1.5 | – | – | –
CN(C)CCn1nc2c3c(c(NCCNCCO)ccc31)C(=O)c1c(O)ccc(O)c1-2.Cl | – | 12.5 | 242 | 6.5 | 183 | 3 | 120
CCN(CC)CC(O)Cn1nc2c3c(c(NCCN)ccc31)C(=O)c1c(O)ccc(O)c1-2.Cl (configuration not stated) | Not Active | 6.25 | 262 | >6.7 | – | – | –

SMILES | IC50 [1] | Dose [2] [mg/kg] | T/C [3] [%] | Activity [4] | T/C [5] [%] | Optimal dose [6] [mg/kg] | IC50 [7] [nM]
Cl.O=C1c2c(O)ccc(O)c2-c2nn(CCNCCO)c3ccc(NCCN(CCO)CCO)c1c23 | – | 200 | 277 | >6.6 | 342 | 25 | 430
Cl.NCCCCNc1ccc2c3c(nn2CCNCCO)-c2c(O)ccc(O)c2C(=O)c13 | Not Active | 100 | 173 | 3.4 | – | – | –
Cl.NCCCn1nc2c3c(c(NCCNCCO)ccc31)C(=O)c1c(O)ccc(O)c1-2 | – | 50 | – | >6.6 | 375 | 6.25 | 160
CCN(CC)CCn1nc2c3c(c(NCCC(=O)O)ccc31)C(=O)c1ccccc1-2 | Not Active | 12.5 | 117 | -1.3 | – | – | –
Cl.O=C1c2ccccc2-c2nn(CCO)c3ccc(NCCN4CCNCC4)c1c23 | Not Active | 50 | 109 | -1.3 | – | – | –
Cl.O=C1c2ccccc2-c2nn(CCO)c3ccc(NCCNCCO)c1c23 | – | 25 | 125 | -0.9 | – | – | 1800
CN(C)CCCn1nc2c3c(c(NCCCN)ccc31)C(=O)c1c(O)ccc(O)c1-2.Cl | – | 25 | 212 | 4 | – | – | 800
Cl.NCCNc1ccc2c3c(nn2CCN)-c2c(O)ccc(O)c2C(=O)c13 | – | 12.5 | 221 | 5.6 | – | – | 480
Cl.NCCCNCCCCNCCCNc1ccc2c3c(nn2CCNCCO)-c2c(O)ccc(O)c2C(=O)c13 | Not Active | 12.5 | 145 | 0.6 | – | – | –
Cl.NCCNc1ccc2c3c(nn2CCO)-c2c(O)ccc(O)c2C(=O)c13 | – | 100 | 196 | 6.8 | – | – | 480
CCN(CC)CCn1nc2c3c(c(NCCNC)ccc31)C(=O)c1ccccc1-2.Cl | – | 25 | 138 | 0.7 | – | – | 27
CN(C)CCNc1ccc2c3c(nn2CCNCCO)-c2ccccc2C(=O)c13.Cl | – | 6.25 | 174 | 3.1 | – | – | 32
Cl.O=C1c2c(O)ccc(O)c2-c2nn(CCNCCO)c3ccc(NCCN4CCOCC4)c1c23 | – | 50 | 177 | 2.9 | – | – | 650
CCN(CC)CCn1nc2c3c(c(NCCNCCO)ccc31)C(=O)c1c(O)ccc(O)c1-2.Cl | – | 12.5 | 264 | >6.8 | – | 6 | 130
CCN(CC)CCNc1ccc2c3c(nn2C)-c2ccccc2C(=O)c13.Cl | – | 400 | 98 | -1.5 | – | – | 670
CCN(CC)CCCCCCCNc1ccc2c3c(nn2CCN(CC)CC)-c2ccccc2C(=O)c13.Cl | – | 25 | 104 | -1.5 | – | – | 630
Cl.O=C1c2ccccc2-c2nn(CCNCCO)c3ccc(NCCO)c1c23 | – | 25 | 139 | 0.1 | – | – | 750

— ChEMBL document CHEMBL1123657, “Anthrapyrazole anticancer agents. Synthesis and structure-activity relationships against murine leukemias” (J Med Chem, 1987)
